# From ChEMBL document CHEMBL4373727, “Thienopyrimidinone Derivatives That Inhibit Bacterial tRNA (Guanine37-N1)-Methyltransferase (TrmD) by Restructuring the Active Site with a Tyrosine-Flipping Mechanism” (J Med Chem, 2019)
# Calls of active or inactive are those of the source. Unless noted, no cut-off for these calls is given here.
# How the values were obtained:
# [1] = target: T1, tRNA (guanine-N(1)-)-methyltransferase (Pseudomonas aeruginosa (strain ATCC 15692 / DSM 22644 / CIP 104116 / JCM14847 / LMG 12228 / 1C / PRS 101 / PAO1)) (UniProt Q9HXQ1); experiment: (§1) Inhibition of Pseudomonas aeruginosa tRNA (guanine(37)-N1)-methyltransferase (Leu5 to Asp25 residues) expressed in Escherichia coli BL21 (DE3) Rosetta T1R cells assessed as reduction in S-adenosyl-L-homocysteine production up to 50 uM preincubated for 15 mins followed by 1.5 uM of tRNALeu(CAG) substrate and SAM addition and measured after 45 mins by MTase-Glo assay
# T1 sequence (whole entry): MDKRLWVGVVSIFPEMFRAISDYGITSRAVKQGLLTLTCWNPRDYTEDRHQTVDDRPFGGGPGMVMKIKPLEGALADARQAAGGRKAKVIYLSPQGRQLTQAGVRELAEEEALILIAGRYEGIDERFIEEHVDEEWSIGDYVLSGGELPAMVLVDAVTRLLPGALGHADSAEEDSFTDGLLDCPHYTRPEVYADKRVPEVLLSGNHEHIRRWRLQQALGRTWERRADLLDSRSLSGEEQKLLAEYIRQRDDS
# In short: (§2)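 MTase-Glo luminescence assay. 8 nM TrmD preincubated 15 min at ambient temperature with serially diluted inhibitor (0–500 μM) in 50 mM Tris-HCl pH 8.0, 80 mM NaCl, 1 mM MgCl2, 0.5 mM DTT, 0.01% Triton X-100. Reaction with 2 μM SAM and tRNALeu(CAG), 45 min at 37 °C. Detection 30 min in the dark, SAH read against a standard curve. IC50 by nonlinear regression. Two independent experiments in duplicate.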
# Erythrocyte = experiment: Hemolytic activity in human RBC at 100 uM measured after 1 hr; assay type: ADME, cell-based
# In short: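 Fresh human RBCs were PBS-washed and resuspended to OD600 24, then mixed 1:1 by volume with compound serially diluted in PBS. Incubated 1 h at 37 °C without shaking and centrifuged at 1000g for 15 min. Triton X-100 served as positive control. Run in triplicate.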
# [2] = target: T1, tRNA (guanine-N(1)-)-methyltransferase (Pseudomonas aeruginosa (strain ATCC 15692 / DSM 22644 / CIP 104116 / JCM14847 / LMG 12228 / 1C / PRS 101 / PAO1)); experiment: Binding affinity to Pseudomonas aeruginosa tRNA (guanine(37)-N1)-methyltransferase (Leu5 to Asp25 residues) expressed in Escherichia coli BL21 (DE3) Rosetta T1R cells assessed as thermal stabilization of protein by measuring change in melting temperature at 0.1 mM by SYPRO orange based thermal shift assay
# In short: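 Thermal shift: 4 μM TrmD with 5× SYPRO Orange and ligand in 50 mM Tris-HCl pH 8, 150 mM NaCl, 1 mM MgCl2, 1 mM DTT, 0.05% Tween-20. Buffer-only control. Heated from 25 to 95 °C in a real-time PCR instrument, and Tm taken as the unfolding midpoint. Ligand levels: SAH 2 mM, inhibitors 0.1 mM.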
# Staphylococcus aureus [3] = experiment: Antibacterial activity against methicillin-resistant Staphylococcus aureus ATCC 43300 at 100 uM incubated for 24 hrs; assay type: functional, organism-based
# In short: (§3)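 Single-concentration growth screen: 100 μM test compound with log-phase bacteria at about 5×10^5 cells/mL. Incubation 24 h at 37 °C. Growth read by OD600 and given as percent of untreated control. MRSA was grown in cation-adjusted Mueller–Hinton broth. M. smegmatis was grown in complete Middlebrook 7H9. Ampicillin and kanamycin served as positive controls.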
# Enterococcus faecalis [4] = experiment: Antibacterial activity against Enterococcus faecalis ATCC 51299 incubated for 24 hrs by serial broth microdilution method; assay type: functional, organism-based
# In short: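 Broth microdilution in brain heart infusion broth, ~5×10^5 cells/mL log-phase inoculum, serial compound dilutions, 24 h at 37 °C, OD600 read-out. MIC50/MIC90 are the concentrations giving 50%/90% growth inhibition relative to drug-free controls. Two independent experiments in duplicate.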
# Streptococcus pneumoniae [5] = experiment: Antibacterial activity against Streptococcus pneumoniae ATCC 49619 at 100 uM incubated for 24 hrs; assay type: functional, organism-based
# In short: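 Single 100 μM screen in MH medium with 3% defibrinated sheep blood at 37 °C under 5% CO2, ~5×10^5 cells/mL, 24 h.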
# Acinetobacter baumannii = experiment: Antibacterial activity against Acinetobacter baumannii ATCC 17961 incubated for 24 hrs by serial broth microdilution method; assay type: functional
# In short: (§4)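 Log-phase cultures from four colonies grown overnight at 37 °C, inoculated at ~5×10^5 cells/mL in cation-adjusted Mueller–Hinton broth with serially diluted compound. Grown 24 h at 37 °C, then OD600 read. MIC50/MIC90 are the concentrations giving 50%/90% growth inhibition relative to drug-free controls. Two independent experiments in duplicate.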
# [6] = system: Mycobacterium tuberculosis; experiment: Antibacterial activity against Mycobacterium tuberculosis ATCC 27294 at 100 uM incubated for 7 days; assay type: functional, organism-based
# [7] = target: T2, tRNA (guanine-N(1)-)-methyltransferase (Pseudomonas aeruginosa (strain ATCC 15692 / DSM 22644 / CIP 104116 / JCM14847 / LMG 12228 / 1C / PRS 101 / PAO1), UniProt Q9HXQ1); experiment: as §1, with “production” for “production up to 50 uM”; in short: as §2
# T2 sequence (Q9HXQ1 whole entry): T1 sequence (whole entry)
# Salmonella enteritidis = experiment: Antibacterial activity against Salmonella enteritidis ATCC 13076 incubated for 24 hrs by serial broth microdilution method; assay type: functional; conditions: Salmonella enterica subsp. enterica serovar Enteritidis; in short: as §4
# Streptococcus pneumoniae [8] = experiment: Antibacterial activity against Streptococcus pneumoniae ATCC 49619 incubated for 24 hrs by serial broth microdilution method; assay type: functional
# In short: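 Cultured in MH medium plus 3% defibrinated sheep blood at 37 °C, 5% CO2. Log-phase inoculum ~5×10^5 cells/mL was exposed to serial compound dilutions for 24 h. MIC50/MIC90 are relative to drug-free controls. Two independent experiments in duplicate.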
# Staphylococcus aureus [9] = experiment: Antibacterial activity against methicillin-resistant Staphylococcus aureus ATCC 43300 incubated for 24 hrs by serial broth microdilution method; assay type: functional
# In short: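 Growth read by OD600. MRSA in cation-adjusted Mueller–Hinton broth, M. smegmatis in complete 7H9. MIC50 and MIC90 are 50% and 90% growth inhibition versus drug-free controls. Two independent experiments, each in duplicate.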
# Enterococcus faecalis [10] = experiment: Antibacterial activity against Enterococcus faecalis ATCC 51299 at 100 uM incubated for 24 hrs; assay type: functional, organism-based
# In short: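 Single-concentration screen in brain heart infusion broth. Log-phase cells at ~5×10^5 cells/mL were grown with 100 μM compound for 24 h at 37 °C. Growth was read as OD600 and expressed as a percentage of untreated wells. DMSO and blank controls were included.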
# Pseudomonas aeruginosa = experiment: Antibacterial activity against Pseudomonas aeruginosa PA14 incubated for 24 hrs by serial broth microdilution method; assay type: functional, organism-based; in short: as §4
# Escherichia coli = experiment: Antibacterial activity against Escherichia coli BW25113 incubated for 24 hrs by serial broth microdilution method; assay type: functional, organism-based; in short: as §4
# [11] = system: Mycolicibacterium smegmatis; experiment: Antibacterial activity against Mycolicibacterium smegmatis MC2 155 at 100 uM incubated for 24 hrs; assay type: functional, organism-based; in short: as §3
# Klebsiella pneumoniae = experiment: Antibacterial activity against Klebsiella pneumoniae ATCC 13883 incubated for 24 hrs by serial broth microdilution method; assay type: functional, organism-based; in short: as §4
structure (smiles),measurement,setting,value
CCCOc1ncnc2scc(C(=O)NCc3ccc(CN4CCOCC4)cc3)c12,inhibition,[1],inactive
same,Activity,Erythrocyte,Non-Toxic
same,ΔTm,[2],1 to 2 °C
CCCCCCCCNCc1ccc(CNC(=O)c2csc3ncnc(OC)c23)cc1,inhibition,[1],inactive
same,Activity,Erythrocyte,Non-Toxic
same,ΔTm,[2],1 to 2 °C
CCCCCCCCNCc1ccc(CNC(=O)c2csc3ncnc(OCCCCCC)c23)cc1,inhibition,[1],inactive
same,ΔTm,[2],1 to 2 °C
COc1ncnc2scc(C(=O)NCc3ccc(CN4CCOCC4)cc3)c12,inhibition,[1],inactive
same,Activity,Erythrocyte,Non-Toxic
same,ΔTm,[2],1 to 2 °C
CCCCCCCCNCc1ccc(CNC(=O)c2csc3ncnc(OCCC)c23)cc1,inhibition,[1],inactive
same,ΔTm,[2],1 to 2 °C
CCCOc1ncnc2scc(C(=O)NCc3ccc(CNCc4ccccc4)cc3)c12,inhibition,[1],inactive
same,Activity,Erythrocyte,Non-Toxic
same,ΔTm,[2],1 to 2 °C
COc1ncnc2scc(C(=O)NCc3ccc(CNCc4ccccc4)cc3)c12,inhibition,[1],inactive
same,Activity,Erythrocyte,Non-Toxic
same,ΔTm,[2],1 to 2 °C
Cl.NCCCCCCCNCc1ccc(CNC(=O)c2csc3nc[nH]c(=O)c23)cc1,Activity,Staphylococcus aureus [3],inactive
same,Activity,Enterococcus faecalis [4],inactive
same,Activity,Streptococcus pneumoniae [5],inactive
same,Activity,Acinetobacter baumannii,inactive
same,Activity,[6],inactive
same,IC50,[7],140 nM
same,Activity,Erythrocyte,Non-Toxic
same,Activity,Salmonella enteritidis,inactive
same,Activity,Streptococcus pneumoniae [8],inactive
same,Activity,Staphylococcus aureus [9],inactive
same,Activity,Enterococcus faecalis [10],inactive
same,Activity,Pseudomonas aeruginosa,inactive
same,Activity,Escherichia coli,inactive
same,Activity,[11],inactive
same,Activity,Klebsiella pneumoniae,inactive
O=C(NCc1ccc(CNC(=O)c2cc(=O)c(O)cn2O)cc1)c1csc2nc[nH]c(=O)c12,Activity,Staphylococcus aureus [3],inactive
same,Activity,Enterococcus faecalis [4],inactive
same,Activity,Streptococcus pneumoniae [5],inactive
same,Activity,Acinetobacter baumannii,inactive
same,Activity,[6],inactive
same,IC50,[7],700 nM
same,Activity,Erythrocyte,Non-Toxic
same,Activity,Salmonella enteritidis,inactive
same,Activity,Streptococcus pneumoniae [8],inactive
same,Activity,Staphylococcus aureus [9],inactive
same,Activity,Enterococcus faecalis [10],inactive
same,Activity,Pseudomonas aeruginosa,inactive
same,Activity,Escherichia coli,inactive
same,Activity,[11],inactive
same,Activity,Klebsiella pneumoniae,inactive
CCCCCCOc1ncnc2scc(C(=O)NCc3ccc(CNCc4ccccc4)cc3)c12,inhibition,[1],inactive
same,ΔTm,[2],1 to 2 °C
